Assay results as given in ChEMBL document CHEMBL3297654, “Synthesis, antimicrobial and cytotoxic activities, and structure-activity relationships of gypsogenin derivatives against human cancer cells” (Eur J Med Chem, 2014).
Calls of active or inactive are those of the source. The rule behind the calls is not given here.

Tests used:
[1] = tested on: Salmonella typhimurium; experiment: Antimicrobial activity against Salmonella typhimurium ATCC 14028 assessed as zone of inhibition at 30 uL for 24 hrs at 37 degC by disk diffusion test; type: functional, organism-based; conditions: Salmonella enterica subsp. enterica serovar Typhimurium
Outline: (§1)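 Compound (30 µL of a fresh 1000 µg/mL DMSO stock) goes into a 6 mm well cut in Mueller Hinton agar inoculated with 0.1 mL broth culture adjusted to 0.5 McFarland (about 1×10^8 cells/mL). Plates are incubated 24 h at 37 °C, then zone of inhibition diameter is measured in mm.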

[2] = tested on: Micrococcus luteus; experiment: Antimicrobial activity against Micrococcus luteus ATCC 9341 assessed as zone of inhibition at 30 uL for 24 hrs at 30 degC by disk diffusion test; type: functional, organism-based
Outline: (§2)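 Agar well diffusion on Mueller Hinton agar seeded with 0.1 mL broth culture (18–24 h), adjusted to 0.5 McFarland (about 1×10^8 bacteria or 1×10^6 yeast cells/mL). A 6 mm well is filled with 30 µL of compound from a fresh 1000 µg/mL DMSO stock. Plates are held at 30 °C for 24 h and inhibition zone diameter is read in mm.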

[3] = tested on: Staphylococcus aureus; experiment: Antimicrobial activity against Staphylococcus aureus ATCC 25923 assessed as zone of inhibition at 30 uL for 24 hrs at 37 degC by disk diffusion test; type: functional, organism-based; outline: as §1
[4] = tested on: Staphylococcus epidermidis; experiment: Antimicrobial activity against Staphylococcus epidermidis ATCC 12228 assessed as zone of inhibition at 30 uL for 24 hrs at 37 degC by disk diffusion test; type: functional, organism-based; outline: as §1
[5] = tested on: Klebsiella pneumoniae; experiment: Antimicrobial activity against Klebsiella pneumoniae ATCC 13882 assessed as zone of inhibition at 30 uL for 24 hrs at 37 degC by disk diffusion test; type: functional, organism-based; outline: as §1
[6] = tested on: Pseudomonas aeruginosa; experiment: Antimicrobial activity against Pseudomonas aeruginosa ATCC 35032 assessed as zone of inhibition at 30 uL for 24 hrs at 37 degC by disk diffusion test; type: functional, organism-based; outline: as §1
[7] = tested on: Proteus vulgaris; experiment: Antimicrobial activity against Proteus vulgaris ATCC 33420 assessed as zone of inhibition at 30 uL for 24 hrs at 37 degC by disk diffusion test; type: functional, organism-based; outline: as §1
[8] = tested on: Enterococcus faecalis; experiment: Antimicrobial activity against Enterococcus faecalis ATCC 29212 assessed as zone of inhibition at 30 uL for 24 hrs at 37 degC by disk diffusion test; type: functional, organism-based; outline: as §1
[9] = tested on: Bacillus cereus; experiment: Antimicrobial activity against Bacillus cereus ATCC 11778 assessed as zone of inhibition at 30 uL for 24 hrs at 30 degC by disk diffusion test; type: functional; outline: as §2
[10] = tested on: Bacillus subtilis; experiment: Antimicrobial activity against Bacillus subtilis ATCC 6633 assessed as zone of inhibition at 30 uL for 24 hrs at 30 degC by disk diffusion test; type: functional; outline: as §2
[11] = tested on: Bacillus thuringiensis; experiment: Antimicrobial activity against Bacillus thuringiensis assessed as zone of inhibition at 30 uL for 24 hrs at 30 degC by disk diffusion test; type: functional; outline: as §2
[12] = tested on: Candida albicans; experiment: Antimicrobial activity against Candida albicans ATCC 10231 assessed as zone of inhibition at 30 uL for 24 hrs at 30 degC by disk diffusion test; type: functional, organism-based; outline: as §2
[13] = tested on: Cyberlindnera jadinii; experiment: Antimicrobial activity against Candida utilis ATCC 9950 assessed as zone of inhibition at 30 uL for 24 hrs at 30 degC by disk diffusion test; type: functional, organism-based; outline: as §2
[14] = tested on: Candida tropicalis; experiment: Antimicrobial activity against Candida tropicalis assessed as zone of inhibition at 30 uL for 24 hrs at 30 degC by disk diffusion test; type: functional, organism-based; outline: as §2
[15] = tested on: Nakaseomyces glabratus; experiment: Antimicrobial activity against Candida glabrata assessed as zone of inhibition at 30 uL for 24 hrs at 30 degC by disk diffusion test; type: functional, organism-based; outline: as §2
[16] = tested on: Saccharomyces cerevisiae; experiment: Antimicrobial activity against Saccharomyces cerevisiae ATCC 9763 assessed as zone of inhibition at 30 uL for 24 hrs at 30 degC by disk diffusion test; type: functional, organism-based; outline: as §2
[17] = tested on: Bacillus cereus; experiment: Antimicrobial activity against Bacillus cereus ATCC 11778 for 24 hrs by microdillution method; type: functional
Outline: (§3)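 Broth microdilution. Compound is dissolved in DMSO (2 mg/mL) and diluted in Mueller Hinton broth as two-fold serial dilutions from 256 to 0.125 µg/mL. Bacteria are pre-grown in nutrient broth at 30 °C, and the final inoculum is about 10^6 cfu/mL. Tests are incubated 37 °C for 24 h. MIC is the lowest concentration giving complete inhibition. Streptomycin is the positive control.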

[18] = tested on: Bacillus subtilis; experiment: Antimicrobial activity against Bacillus subtilis ATCC 6633 for 24 hrs by microdillution method; type: functional; outline: as §3
[19] = tested on: Bacillus thuringiensis; experiment: Antimicrobial activity against Bacillus thuringiensis for 24 hrs by microdillution method; type: functional; outline: as §3
[20] = tested on: HL-60; experiment: Antiproliferative activity against human HL60 cells after 24 and 72 hrs by MTT assay; type: functional, cell-based
Outline: (§4)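 ATCC human cell lines are kept in RPMI, DMEM or McCoy's 5A with 10–15% heat-inactivated FCS at 37 °C and 5% CO2. They are seeded at 1×10^4–1×10^5 cells/mL in 48-well plates and exposed to 0.5, 10, 20 or 40 µM. Viability is read by MTT (590 nm) at 24 and 72 h. Growth is expressed relative to untreated cells and IC50 is fitted, in triplicate.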

[21] = tested on: HT-29; experiment: Antiproliferative activity against human HT-29 cells after 24 and 72 hrs by MTT assay; type: functional, cell-based; outline: as §4
[22] = tested on: Caco-2; experiment: Antiproliferative activity against human Caco2 cells after 24 and 72 hrs by MTT assay; type: functional, cell-based; outline: as §4
[23] = Antiproliferative activity against human Saos2 cells after 24 and 72 hrs by MTT assay; type: functional, cell-based; conditions: SAOS-2; outline: as §4
[24] = tested on: MCF7; experiment: Antiproliferative activity against human MCF7 cells after 24 and 72 hrs by MTT assay; type: functional, cell-based; outline: as §4
[25] = tested on: HeLa; experiment: Antiproliferative activity against human HeLa cells after 24 and 72 hrs by MTT assay; type: functional, cell-based; outline: as §4
[26] = tested on: HL-60; experiment: Induction of apoptosis in human HL60 cells at 20 uM after 48 hrs by Hoechst 33258/propidium iodide staining based phase contrast microscopic analysis; type: functional
Outline: (§5)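 Cells in 48-well plates treated with 0.5, 10, 20 or 40 µM for 24 and 48 h. Values are read at 48 h, 20 µM for test agents and 0.5 µM for controls. Staining is Hoechst 33258/propidium iodide double staining with fluorescence microscopy. Blue nuclei are viable or early-to-mid apoptotic, and pink nuclei are late apoptotic or necrotic. Apoptosis and necrosis are scored from chromatin condensation as % of cells. Cells are grown at 37 °C in 5% CO2 in RPMI, DMEM or McCoy's 5A with 10–15% heat-inactivated FCS.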

[27] = tested on: HT-29; experiment: Induction of apoptosis in human HT-29 cells at 20 uM after 48 hrs by Hoechst 33258/propidium iodide staining based phase contrast microscopic analysis; type: functional; outline: as §5
[28] = tested on: Caco-2; experiment: Induction of apoptosis in human Caco2 cells at 20 uM after 48 hrs by Hoechst 33258/propidium iodide staining based phase contrast microscopic analysis; type: functional; outline: as §5
[29] = tested on: SAOS-2; experiment: Induction of apoptosis in human Saos2 cells at 20 uM after 48 hrs by Hoechst 33258/propidium iodide staining based phase contrast microscopic analysis; type: functional; outline: as §5
[30] = tested on: MCF7; experiment: Induction of apoptosis in human MCF7 cells at 20 uM after 48 hrs by Hoechst 33258/propidium iodide staining based phase contrast microscopic analysis; type: functional; outline: as §5
[31] = tested on: HeLa; experiment: Induction of apoptosis in human HeLa cells at 20 uM after 48 hrs by Hoechst 33258/propidium iodide staining based phase contrast microscopic analysis; type: functional; outline: as §5
[32] = tested on: HL-60; experiment: Induction of necrosis in human HL60 cells at 20 uM after 48 hrs by Hoechst 33258/propidium iodide staining based phase contrast microscopic analysis; type: functional; outline: as §5
[33] = tested on: HT-29; experiment: Induction of necrosis in human HT-29 cells at 20 uM after 48 hrs by Hoechst 33258/propidium iodide staining based phase contrast microscopic analysis; type: functional; outline: as §5
[34] = tested on: Caco-2; experiment: Induction of necrosis in human Caco2 cells at 20 uM after 48 hrs by Hoechst 33258/propidium iodide staining based phase contrast microscopic analysis; type: functional; outline: as §5
[35] = tested on: SAOS-2; experiment: Induction of necrosis in human Saos2 cells at 20 uM after 48 hrs by Hoechst 33258/propidium iodide staining based […] microscopic analysis; type: functional; outline: as §5
[36] = tested on: MCF7; experiment: Induction of necrosis in human MCF7 cells at 20 uM after 48 hrs by Hoechst 33258/propidium iodide staining based phase contrast microscopic analysis; type: functional; outline: as §5
[37] = tested on: HeLa; experiment: Induction of necrosis in human HeLa cells at 20 uM after 48 hrs by Hoechst 33258/propidium iodide staining based phase contrast microscopic analysis; type: functional; outline: as §5
[38] = tested on: Escherichia coli; experiment: Antimicrobial activity against Escherichia coli ATCC 25922 assessed as zone of inhibition at 30 uL for 24 hrs at 37 degC by disk diffusion test; type: functional, organism-based; outline: as §1

Structure (SMILES): CC1(C)CC[C@]2(C(=O)OCc3ccccc3)CC[C@]3(C)C(=CC[C@@H]4[C@@]5(C)CC[C@H](O)[C@@](C)(/C=N/O)[C@@H]5CC[C@]43C)[C@@H]2C1
- diameter of the inhibition zone (DIZ) [1]: inactive
- diameter of the inhibition zone (DIZ) [2]: inactive
- diameter of the inhibition zone (DIZ) [3]: inactive
- diameter of the inhibition zone (DIZ) [4]: inactive
- diameter of the inhibition zone (DIZ) [5]: inactive
- diameter of the inhibition zone (DIZ) [6]: inactive
- diameter of the inhibition zone (DIZ) [7]: inactive
- diameter of the inhibition zone (DIZ) [8]: inactive
- diameter of the inhibition zone (DIZ) [9]: inactive
- diameter of the inhibition zone (DIZ) [10]: inactive
- diameter of the inhibition zone (DIZ) [11]: inactive
- diameter of the inhibition zone (DIZ) [12]: inactive
- diameter of the inhibition zone (DIZ) [13]: inactive
- diameter of the inhibition zone (DIZ) [14]: inactive
- diameter of the inhibition zone (DIZ) [15]: inactive
- diameter of the inhibition zone (DIZ) [16]: inactive
- MIC [17]: inactive
- MIC [18]: inactive
- MIC [19]: inactive
- IC50 [20]: 10.6 µM
- IC50 [21]: 8.01 µM
- IC50 [22]: 16.1 µM
- IC50 [23]: 10.3 µM
- IC50 [24]: 6.67 µM
- IC50 [25]: 28.9 µM
- Activity [26]: 8%
- Activity [27]: 12%
- Activity [28]: 11%
- Activity [29]: 9%
- Activity [30]: 12%
- Activity [31]: 11%
- Activity [32]: 41%
- Activity [33]: 29%
- Activity [34]: 32%
- Activity [35]: 23%
- Activity [36]: 54%
- Activity [37]: 32%
- diameter of the inhibition zone (DIZ) [38]: inactive

Structure (SMILES): CC1(C)CC[C@]2(C(=O)OCc3ccccc3)CC[C@]3(C)C(=CC[C@@H]4[C@@]5(C)CC[C@H](O)[C@@](C)(C=O)[C@@H]5CC[C@]43C)[C@@H]2C1
- diameter of the inhibition zone (DIZ) [1]: inactive
- diameter of the inhibition zone (DIZ) [2]: inactive
- diameter of the inhibition zone (DIZ) [3]: inactive
- diameter of the inhibition zone (DIZ) [4]: inactive
- diameter of the inhibition zone (DIZ) [5]: inactive
- diameter of the inhibition zone (DIZ) [6]: inactive
- diameter of the inhibition zone (DIZ) [7]: inactive
- diameter of the inhibition zone (DIZ) [8]: inactive
- diameter of the inhibition zone (DIZ) [9]: inactive
- diameter of the inhibition zone (DIZ) [10]: inactive
- diameter of the inhibition zone (DIZ) [11]: inactive
- diameter of the inhibition zone (DIZ) [12]: inactive
- diameter of the inhibition zone (DIZ) [13]: inactive
- diameter of the inhibition zone (DIZ) [14]: inactive
- diameter of the inhibition zone (DIZ) [15]: inactive
- diameter of the inhibition zone (DIZ) [16]: inactive
- MIC [17]: inactive
- MIC [18]: inactive
- MIC [19]: inactive
- IC50 [20]: 8.14 µM
- IC50 [21]: 8.51 µM
- IC50 [22]: 11.1 µM
- IC50 [23]: 12.7 µM
- IC50 [24]: 5.15 µM
- IC50 [25]: 74.2 µM
- Activity [26]: 6%
- Activity [27]: 1%
- Activity [28]: 1%
- Activity [29]: 9%
- Activity [30]: 4%
- Activity [31]: 4%
- Activity [32]: 48%
- Activity [33]: 22%
- Activity [34]: 15%
- Activity [35]: 30%
- Activity [36]: 57%
- Activity [37]: 45%
- diameter of the inhibition zone (DIZ) [38]: inactive
